# From paper PMC8550878 (Journal of medicinal chemistry, 2021)
# Non-standard residues stand in square brackets, D forms with d. Residues, ends and D or L forms follow the SMILES beside them. No end group written: not given here. *: point of attachment. Benzoyl(2-OMe,5-SO2F) = COc1ccc(S(=O)(=O)F)cc1C(=O)*; Biotin = O=C1N[C@H]2[C@H](CS[C@H]2CCCCC(=O)*)N1; X1 = Cc1ccc(S(=O)(=O)F)cc1C(=O)*; hSer = N[C@@H](CCO)C(=O)O; Nle = CCCC[C@H](N)C(=O)O; Abu = CC[C@H](N)C(=O)O; Dap = NC[C@H](N)C(=O)O; Ahx = NCCCCCC(=O)O
# T1: hBfl-1 (Homo sapiens, UniProt Q16548)
# T1 sequence (Q16548 1-149): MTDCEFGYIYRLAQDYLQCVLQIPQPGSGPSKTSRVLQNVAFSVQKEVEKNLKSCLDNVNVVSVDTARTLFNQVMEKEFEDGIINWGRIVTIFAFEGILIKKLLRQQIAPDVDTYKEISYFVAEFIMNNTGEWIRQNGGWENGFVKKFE
# T2: hBfl-1 (residues 1–149) with N-terminal His tag (human, UniProt Q16548 1-149)
# T2 sequence (looked up): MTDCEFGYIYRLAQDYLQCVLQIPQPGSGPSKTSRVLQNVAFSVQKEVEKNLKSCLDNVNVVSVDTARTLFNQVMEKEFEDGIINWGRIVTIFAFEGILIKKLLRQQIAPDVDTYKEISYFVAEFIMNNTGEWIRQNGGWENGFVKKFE
# Tests used:
# [1] = tested on: hMcl-1 construct; assay: In vitro denaturation thermal shift; type: binding, human; details: hMcl-1 construct used for biochemical and crystallization studies (Figure S4)
# [2] = target: T3, hMcl-1 (Homo sapiens, UniProt Q07820); assay: Mass spectrometry of covalent adduct; type: binding; details: protein alone 18,763 Da (Figure S1)
# [3] = tested on: Mcl-1 in A549 cells; assay: Mcl-1 protein levels in A549 cells by immunoblotting; type: cell-based, human; details: 50 or 100 μM compound, 2 h, western blot relative to β-tubulin
# In short: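 A549 cells grown in Ham's F-12 with GlutaMAX, 10% FBS, 1% PenStrep and 0.5 μg/mL puromycin. Cells were exposed to DMSO or test compound (50 or 100 μM) for 2 h, with or without 30 min pre-treatment with 1 μM carfilzomib. Lysates were run on SDS-PAGE, transferred to PVDF, blocked in 5% milk/TBS-T, probed overnight at 4 °C for Mcl-1 and β-tubulin, then HRP secondary and ECL detection.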
# [4] = tested on: Mcl-1 in A549 cell lysates; assay: Covalent adduct in spiked A549 cell lysates by immunoblotting; type: binding, human; details: A549 cell lysates spiked with 100 μM compound for 1 h at 37 °C, western blot
# In short: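 A549 cells grown in Ham's F-12 with GlutaMAX, 10% FBS, PenStrep and 0.5 μg/mL puromycin. Harvested cells were lysed for 20 min on ice in Tris pH 7.4 buffer with Triton X-100, deoxycholate, SDS, IGEPAL, EDTA, protease and phosphatase inhibitors. Cleared, protein-quantified supernatant was incubated with DMSO or 100 μM test compound for 1 h at 37 °C. Then SDS-PAGE, PVDF transfer, milk block, anti-Mcl-1 and β-tubulin overnight at 4 °C, HRP secondary, ECL.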
# [5] = target: T3, hMcl-1; assay: DELFIA displacement assay, hMcl-1; type: binding
# [6] = target: T1, hBfl-1; assay: DELFIA displacement assay, hBfl-1; type: binding
# [7] = Solubility; type: physicochemical; details: qualitative, relative to peptides 10 and 11
# [8] = target: T4, hMcl-1 (residues 172–323) with N-terminal His tag (human, UniProt Q07820 172-323); assay: DELFIA displacement assay
# [9] = target: T4, hMcl-1 (residues 172–323) with …; assay: DELFIA displacement assay; remark: listed apart in the source
# [10] = target: T2, hBfl-1 (residues 1–149) with N-terminal …; assay: DELFIA displacement assay
# T3 sequence (Q07820 172-323): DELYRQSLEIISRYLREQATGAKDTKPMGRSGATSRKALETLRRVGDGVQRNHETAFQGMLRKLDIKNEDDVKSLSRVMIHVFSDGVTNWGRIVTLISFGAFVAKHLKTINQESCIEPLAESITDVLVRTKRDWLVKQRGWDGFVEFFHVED
# T4 sequence (Q07820 172-323): as above
molecule,measurement,setting,value
CC[C@H](C)[C@H](NC(=O)[C@H](CCCNC(=N)N)NC(=O)[C@H](CCCNC(=N)N)NC(=O)[C@H](CC(C)C)NC(=O)[C@H](CCC(N)=O)NC(=O)[C@H](CCC(=O)O)NC(=O)[C@H](C)NC(=O)[C@@H](NC(=O)[C@H](CNC(=O)c1cc(S(=O)(=O)F)ccc1C)NC(C)=O)[C@@H](C)CC)C(=O)NCC(=O)N[C@@H](CC(=O)O)C(=O)N[C@@H](CCCNC(=N)N)C(=O)N[C@@H](Cc1ccccc1)C(N)=O [Compound 15] (Ac-[Dap](X1)IAEQLRRIGDRF-NH2),denaturation thermal shift,[1],23 °C
same,MW of hMcl-1 after incubation with compound,[2],"20,544 Da"
"CC[C@H](C)[C@H](NC(=O)[C@H](CCCNC(=N)N)NC(=O)[C@H](CCCNC(=N)N)NC(=O)[C@H](CC(C)C)NC(=O)[C@H](CCC(N)=O)NC(=O)[C@H](CCC(=O)O)NC(=O)[C@H](C)NC(=O)[C@@H](NC(=O)[C@H](CNC(=O)c1cc(S(=O)(=O)F)ccc1OC)NC(C)=O)[C@@H](C)CC)C(=O)NCC(=O)N[C@@H](CC(=O)O)C(=O)N[C@@H](CCCNC(=N)N)C(=O)N[C@@H](Cc1ccccc1)C(N)=O [Compound 16] (Ac-[Dap](Benzoyl(2-OMe,5-SO2F))IAEQLRRIGDRF-NH2)",Mcl-1 protein levels,[3],decrease in Mcl-1 protein levels
same,covalent adduct with Mcl-1 by band shift in cell lysates,[4],Covalent adduct was detected
AIAQLLRRIGDAF-NH2 [Compound 8],IC50,[5],~1800 nM
AIAQVLRRIGDAF-NH2 [Compound 7],IC50,[5],~1800 nM
Ac-AIAEQLRRIGDRF-NH2 [Compound 12],IC50,[6],> 10000 nM
same,solubility,[7],increased solubility
H-AIAQ[hSer]LRRIGDAF-NH2 (SMILES CC[C@H](C)[C@H](NC(=O)[C@H](C)N)C(=O)N[C@@H](C)C(=O)N[C@@H](CCC(N)=O)C(=O)N[C@@H](CCO)C(=O)N[C@@H](CC(C)C)C(=O)N[C@@H](CCCNC(=N)N)C(=O)N[C@@H](CCCNC(=N)N)C(=O)N[C@H](C(=O)NCC(=O)N[C@@H](CC(=O)O)C(=O)N[C@@H](C)C(=O)N[C@@H](Cc1ccccc1)C(N)=O)[C@@H](C)CC) [peptide 9],IC50,[8],~3000 nM
{Biotin-Ahx}-EDIIRNIARHLAQVGDSMDR-NH2 (SMILES CC[C@H](C)[C@H](NC(=O)[C@H](CC(N)=O)NC(=O)[C@H](CCCNC(=N)N)NC(=O)[C@@H](NC(=O)[C@@H](NC(=O)[C@H](CC(=O)O)NC(=O)[C@H](CCC(=O)O)NC(=O)CCCCCNC(=O)CCCC[C@@H]1SC[C@@H]2NC(=O)N[C@@H]21)[C@@H](C)CC)[C@@H](C)CC)C(=O)N[C@@H](C)C(=O)N[C@@H](CCCNC(=N)N)C(=O)N[C@@H](Cc1c[nH]cn1)C(=O)N[C@@H](CC(C)C)C(=O)N[C@@H](C)C(=O)N[C@@H](CCC(N)=O)C(=O)N[C@H](C(=O)NCC(=O)N[C@@H](CC(=O)O)C(=O)N[C@@H](CO)C(=O)N[C@@H](CCSC)C(=O)N[C@@H](CC(=O)O)C(=O)N[C@@H](CCCNC(=N)N)C(N)=O)C(C)C) [biotinylated-BH3 peptide (biotin-AHA-EDIIRNIARHLAQVGDSMDR-NH2)],binding result,[9],binds
same,binding result,[10],binds
H-AIAQALRRIGDAY-NH2 [peptide 2],IC50,[8],> 3600 nM
H-AIAQALRRIGDAL-NH2 [peptide 4],IC50,[8],1200 nM
Ac-AIAEQLRRIGDRF-NH2 [peptide 12],IC50,[8],570 nM
H-AIAQALRRIGDAR-NH2 [peptide 3],IC50,[8],> 10000 nM
Ac-AIAEALRRIGDAF-NH2 [peptide 10],IC50,[8],261 nM
H-AIAEQLRRIGDAF-NH2 [peptide 11],IC50,[8],313 nM
H-AIAQ[Abu]LRRIGDAF-NH2 (SMILES CC[C@H](NC(=O)[C@H](CCC(N)=O)NC(=O)[C@H](C)NC(=O)[C@@H](NC(=O)[C@H](C)N)[C@@H](C)CC)C(=O)N[C@@H](CC(C)C)C(=O)N[C@@H](CCCNC(=N)N)C(=O)N[C@@H](CCCNC(=N)N)C(=O)N[C@H](C(=O)NCC(=O)N[C@@H](CC(=O)O)C(=O)N[C@@H](C)C(=O)N[C@@H](Cc1ccccc1)C(N)=O)[C@@H](C)CC) [peptide 6],IC50,[8],~1300 nM
H-AIAQALRRIGDA[Nle]-NH2 (SMILES CCCC[C@H](NC(=O)[C@H](C)NC(=O)[C@H](CC(=O)O)NC(=O)CNC(=O)[C@@H](NC(=O)[C@H](CCCNC(=N)N)NC(=O)[C@H](CCCNC(=N)N)NC(=O)[C@H](CC(C)C)NC(=O)[C@H](C)NC(=O)[C@H](CCC(N)=O)NC(=O)[C@H](C)NC(=O)[C@@H](NC(=O)[C@H](C)N)[C@@H](C)CC)[C@@H](C)CC)C(N)=O) [peptide 5],IC50,[8],~1600 nM
